Several values for one entry are separate records, joined by “and”; a condition that tells them apart may be missing. Identical values can stand only once. Entries after “also recorded” stand apart in the source; their conditions may differ. Like-named read-outs stand apart in the source and are kept apart here. One block for each molecule: values may come before it.
Legend:
[1] = test system: P. falciparum CQ^S-3D7; assay: Growth inhibition assay; type: cell-based, Plasmodium falciparum; settings: for inhibition at 10 µM: 3D7, 10 μM; for IC50: one intra-erythrocytic cycle
[2] = molecular target: recombinant 6xHis-CDPK1 protein (rPfCDPK1) (Plasmodium falciparum, UniProt P62344); assay: Microscale thermophoresis; type: binding
Summary of the method: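 Recombinant 6xHis-PfCDPK1 (10 μM) in HEPES-NaCl (pH 7.5) with 0.05 % Tween-20 was labelled with 30 μM cysteine-reactive red maleimide dye for 30 min at RT in the dark. It was then column-purified, keeping fractions below 1000 fluorescence counts. Test compound was serially titrated (4.8 nM–80 μM or 2.4 nM–40 μM) against constant labelled protein and premixed 10 min at RT in the dark. MST was run at RT, 20 % LED and 40 % MST power.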

[3] = molecular target: rPfCDPK1 (Plasmodium falciparum, UniProt P62344); assay: In vitro kinase assay; type: biochemical
Summary of the method: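 100 ng 6xHis-CDPK1 per reaction in 100 mM Tris-Cl pH 7.4, 50 mM MgCl2, 2.5 mM DTT, 2.5 mM MnCl2, with or without Ca2+ (2.5 mM EGTA). Dephosphorylated bovine casein substrate. Enzyme pre-incubated with test compound (1 or 5 µM) for 20 min at RT. ATP-started reaction run 1 h at 30 °C. ADP formation read by ADP-Glo luminescence.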

[4] = test system: mammalian kinome (HepG2 lysate); assay: In vitro kinase assay with HepG2 lysate; type: biochemical, human; settings: HepG2 cytosolic fraction; 1 and 5 μM
Summary of the method: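 HepG2 cells (10^7) were lysed for 1 h at 4 °C in 20 mM Tris (pH 7.7), 0.5 % NP-40, 200 mM NaCl, 50 mM NaF, 0.2 mM orthovanadate, protease inhibitors and 0.1 % 2-mercaptoethanol. The lysate was spun at 13,000 rpm for 10 min. Kinase activity of the supernatant was measured by ADP-Glo luminescence with test compound at 1 and 5 μM.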

[5] = test system: P. falciparum CQ^R-RKL-9; assay: Growth inhibition assay; type: cell-based, Plasmodium falciparum
[6] = test system: CQ^S-3D7 P. falciparum; assay: Growth progression analysis / blood stage-specific effect; type: cell-based, Plasmodium falciparum
[7] = test system: hemozoin in synchronized ring-stage parasites; assay: Hemozoin assay; type: cell-based, Plasmodium falciparum; settings: 10 μM; 30 h
Summary of the method: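 P. falciparum cultures were synchronized at ring stage, held at 6 % parasitemia, and treated with test compound for 30 h in triplicate. Cells were then treated with 2.5 % SDS in 0.1 M sodium bicarbonate (pH 8.8) for 10 min at RT and centrifuged. The pellet was resuspended in 5 % SDS/50 mM NaOH for 30 min. Monomeric heme was read as A405 minus A750.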

[8] = Hemolytic activity; type: cell-based, human; settings: human, red blood cell suspension (10 %, v/v), pH 7.4
Summary of the method: (§1)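 Washed human RBCs (10 %, v/v) were resuspended in PBS (pH 7.4) and incubated with test compound at 1.5–800 μM for 1 h at 37 °C. After centrifugation, supernatant absorbance was read at 415 nm. RBCs treated with 1 % (v/v) Triton X-100 were the positive control. Run in triplicate.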

[9] = test system: human RBCs; assay: Hemolytic activity; type: cell-based; settings: 1.5–800 μM
Summary of the method: as §1

[10] = MTT cytotoxicity assay; type: cell-based, human; settings: human, HEK293 cells
Summary of the method: (§2)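 Cells were seeded in DMEM with 10 % FBS (HEK293 2 × 10^4 per well; HepG2 10^4 per well) and incubated overnight at 37 °C in 5 % CO2. Test compound was added at 2.5–600 μM (HEK293) or 2–500 μM (HepG2) for 24 h at 37 °C, with untreated cells as control. MTT was added (stock 5 mg/mL in PBS), formazan was dissolved in DMSO, and absorbance read at 570 nm. Run in triplicate.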

[11] = test system: HEK293 cells; assay: MTT cytotoxicity assay; type: cell-based, human; settings: HEK293; 2.5–600 μM
Summary of the method: as §2

[12] = MTT cytotoxicity assay; type: cell-based, human; settings: human, HepG2 cells
Summary of the method: as §2

[13] = test system: HepG2 cells; assay: MTT cytotoxicity assay; type: cell-based, human; settings: HepG2; 2–500 μM
Summary of the method: as §2

[14] = test system: PfCDPK1; settings: cited from earlier work
[15] = test system: P. falciparum CQ^S-3D7; settings: stated IC50 of the standard drug, used as positive control; ref not given; cited from earlier work
[16] = Plasmodium falciparum, CQ^S-3D7
[17] = Plasmodium falciparum, 3D7, CQ^S-3D7

rPfCDPK1, sequence (P62344 whole entry): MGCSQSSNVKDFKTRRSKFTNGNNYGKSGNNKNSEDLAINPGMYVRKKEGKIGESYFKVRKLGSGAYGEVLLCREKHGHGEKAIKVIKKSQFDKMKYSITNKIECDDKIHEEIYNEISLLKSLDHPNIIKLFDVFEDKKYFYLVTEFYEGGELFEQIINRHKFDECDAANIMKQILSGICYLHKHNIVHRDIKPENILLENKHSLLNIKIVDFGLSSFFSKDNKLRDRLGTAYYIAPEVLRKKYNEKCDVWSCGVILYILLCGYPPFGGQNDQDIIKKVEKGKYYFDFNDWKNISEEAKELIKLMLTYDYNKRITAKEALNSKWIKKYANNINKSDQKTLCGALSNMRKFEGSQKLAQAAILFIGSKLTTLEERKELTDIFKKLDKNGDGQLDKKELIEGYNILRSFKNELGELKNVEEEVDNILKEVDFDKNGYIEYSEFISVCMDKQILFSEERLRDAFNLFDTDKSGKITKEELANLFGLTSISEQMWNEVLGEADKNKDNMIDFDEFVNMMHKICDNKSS
recombinant 6xHis-CDPK1 protein (rPfCDPK1), sequence (P62344 whole entry): as above

Compound: O=C(/C=C/c1cn(Cc2cn(-c3ccnc4cc(Cl)ccc34)nn2)c2ccccc12)c1cccc(Br)c1 [7f, (E)-1-(3-bromophenyl)-3-(1-((1-(7-chloroquinolin-4-yl)-1H-1,2,3-triazol-4-yl)methyl)-1H-indol-3-yl)prop-2-en-1-one]
inhibition at 10 µM [1, 16]: > 50%

Compound: O=C(/C=C/c1cn(Cc2cn(-c3ccnc4cc(Cl)ccc34)nn2)c2ccccc12)c1ccccc1Cl [7h, (E)-1-(2-chlorophenyl)-3-(1-((1-(7-chloroquinolin-4-yl)-1H-1,2,3-triazol-4-yl)methyl)-1H-indol-3-yl)prop-2-en-1-one]
inhibition at 10 µM [1, 16]: > 50%

Kd [2]: 17.3 µM | PI of PfCDPK1 (inhibition of phosphorylation activity) ([3]; 1 μM): 71.9%
Compound: COc1ccccc1C(=O)/C=C/c1cn(Cc2cn(-c3ccnc4cc(Cl)ccc34)nn2)c2ccccc12 [7l, (E)-3-(1-((1-(7-chloroquinolin-4-yl)-1H-1,2,3-triazol-4-yl)methyl)-1H-indol-3-yl)-1-(2-methoxyphenyl)prop-2-en-1-one]
IC50 [1, 17]: 2.4 µM | inhibition of host kinase activity in words [4]: no inhibition of the host kinase activity

Compound: COc1ccc(C(=O)/C=C/c2cn(Cc3cn(-c4ccnc5cc(Cl)ccc45)nn3)c3ccccc23)cc1 [7n, (E)-3-(1-((1-(7-chloroquinolin-4-yl)-1H-1,2,3-triazol-4-yl)methyl)-1H-indol-3-yl)-1-(4-methoxyphenyl)prop-2-en-1-one]
inhibition at 10 µM [1, 16]: > 50%

Compound: O=C(/C=C/c1cn(Cc2cn(-c3ccnc4cc(Cl)ccc34)nn2)c2ccccc12)c1cccs1 [7p, (E)-3-(1-((1-(7-chloroquinolin-4-yl)-1H-1,2,3-triazol-4-yl)methyl)-1H-indol-3-yl)-1-(thiophen-2-yl)prop-2-en-1-one]
inhibition at 10 µM [1, 16]: > 50%

Compound: Cc1ccccc1C(=O)/C=C/c1cn(Cc2cn(-c3ccnc4cc(Cl)ccc34)nn2)c2ccccc12 [7r, (E)-3-(1-((1-(7-chloroquinolin-4-yl)-1H-1,2,3-triazol-4-yl)methyl)-1H-indol-3-yl)-1-o-tolylprop-2-en-1-one]
IC50 ([1]; CQ^S-3D7): 1.8 µM | inhibition at 10 µM [1, 16]: > 50% | IC50 [1, 17]: 3.5 µM | IC50 ([5]; CQ^R-RKL-9, one intra-erythrocytic cycle): 2.7 µM | Resistance Index (RI) ([5]; IC50 CQ^R-RKL-9/CQ^S-3D7): 1.49 | intra-erythrocytic progression: stage affected [6]: effective against the mature stages of the parasite | growth progression, morphology ([6]; ring stage treated at IC50 concentration, 40 and 56 h post-treatment): stuck at the trophozoite stage with altered morphology | free monomeric heme (control-free heme) [7]: 48.8% and 48% | hemolysis at 1 h, 50 µM [8]: 2.3% | hemolysis at 1 h, 800 µM [8]: 5.9% | hemolytic activity in words [9]: no significant lysis; also recorded: no apparent hemolytic activity | viability at 24 h, 100 µM [10]: > 90% | cytotoxicity in words [11]: non-cytotoxic | viability at 24 h, 100 µM [12]: > 90% | cytotoxicity in words [13]: non-cytotoxic | Kd [2]: 7.2 µM | inhibition at 1 µM ([3]; read-out: PI of PfCDPK1 (inhibition of phosphorylation activity), 1 μM): 45.5% | inhibition at 5 µM ([3]; read-out: PI of PfCDPK1 (inhibition of phosphorylation activity), 5 μM): 43.8% | inhibition of host kinase activity in words [4]: no inhibition of the host kinase activity; also recorded: no inhibitory effect on the human kinome; also recorded: no inhibitory effect on the human kinases

Compound: CCCCCC(=O)NCCc1c[nH]c2ccccc12 [A, N-[2-(1H-indol-3-yl)ethyl]hexanamide]
PfCDPK1 inhibition potency in words [14]: sub-micromolar potency

Compound: CCN(CC)CCCC(C)Nc1ccnc2cc(Cl)ccc12 (stereo not drawn) [CQ, chloroquine]
IC50 [15]: 0.025 µM

Compound: O=Cc1cn(Cc2cn(-c3ccnc4cc(Cl)ccc34)nn2)c2ccccc12 [compound 9, 1-((1-(7-chloroquinolin-4-yl)-1H-1,2,3-triazol-4-yl)methyl)-1H-indole-3-carbaldehyde]
growth inhibition in words ([1]; at the tested concentration, CQ^S 3D7): poor inhibition; also recorded: not a good inhibitor

— publication PMC10847618 (Heliyon, 2024)
